Results as given in ChEMBL document CHEMBL3600357 (J Med Chem, 2015).
Activity calls are given as the source filed them. The rule behind the calls is not given here.

Columns and labels:
[1] = Inhibition of rat MDM2 by TR-FRET assay
Rattus norvegicus [2] = species: Rattus norvegicus; test: Toxicity in rat assessed as changes in testes parameters; type: organism-based, Testis; details: in vivo
[3] = Protein binding in OF1 mouse plasma by equilibrium dialysis method; type: ADME, cell-free; details: read-out: PPB
Canis familiaris = test: Oral bioavailability in beagle dog at 0.3 mg/kg; type: ADME, organism-based, Canis lupus familiaris; details: in vivo
Rattus norvegicus [4] = test: Toxicity in human SJSA1 cells xenografted dosed rat assessed as induction of histopathological changes dosed orally on daily basis under q24h regime; type: organism-based, SJSA-1; details: in vivo, po
How it was run: (§1)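 Rats bearing MDM2-amplified SJSA-1 human tumours, treated daily. Tolerability was monitored during treatment. Histopathology for compound-related findings was performed at the 30 mg/kg daily dose.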

[5] = Inhibition of cell proliferation of human Saos2 cells deficient with p53 gene; details: SAOS-2
Rattus norvegicus [6] = test: Toxicity in human SJSA1 cells xenografted rat assessed as change in body weight at 70 mg/kg, po dosed three times per week (reference value: 1.9 to 6.8%); type: organism-based, SJSA-1; details: in vivo
Rattus norvegicus [7] = test: Toxicity in human SJSA1 cells xenografted dosed rat assessed as drug toleration dosed orally on daily basis under q24h regime; type: organism-based, SJSA-1; details: in vivo, po; how it was run: as §1
Rattus norvegicus [8] = test: Oral bioavailability in Sprague-Dawley rat at 3 mg/kg; type: ADME, organism-based; details: in vivo
How it was run: (§2)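 Sprague-Dawley rats. IV dose given as a solution in NMP:PEG200 (10:90); 3 mg/kg PO given as a suspension in CMC:water:Tween (0.5:99:0.5). AUC and Cmax dose-normalized to 1 mg/kg. Mean ± SD from four rats.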

Rattus norvegicus [9] = test: In-vivo inhibition of MDM2/p53 interaction in human SJSA1 cells xenografted rat assessed as increase in MDM2 mRNA level at 30 mg/kg, po measured within 72 hrs post dose by qRT-PCR method; type: functional, organism-based; details: SJSA-1
How it was run: (§3)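 SJSA-1 (MDM2-amplified) tumour-bearing rats were dosed at 30 mg/kg. Tumour samples were collected over time, and p21, MDM2 and PUMA mRNA were measured as p53 pharmacodynamic markers, alongside compound levels.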

[10] = AUC (0 to 24 hrs) in human SJSA1 cells xenografted rat assessed as mouse survival at 10 mg/kg, po qd; type: ADME, organism-based, SJSA-1; set-up: time < 24 hr, dose 10 mg/kg, route oral; details: in vivo
How it was run: (§4)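 Rats bearing MDM2-amplified human SJSA-1 tumors, dosed orally either daily or 3qw (Monday, Wednesday, Friday). Plasma exposure reported as AUC0-24, plus AUC0-48 for the 3qw schedule.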

Rattus norvegicus [11] = test: Toxicity in human SJSA1 cells xenografted rat assessed as mouse survival at 30 mg/kg, po dosed 3 times per week; type: organism-based, SJSA-1; details: in vivo
How it was run: (§5)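 Tolerability was monitored in SJSA-1 tumour-bearing rats during the daily and 3qw (Monday, Wednesday, Friday) treatment schedules. Histopathology was done on all 3qw doses and on the 30 mg/kg daily group.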

[12] = Terminal half life in OF1 mouse at 1 mg/kg, iv; type: ADME, organism-based; details: in vivo, read-out: beta t1/2 (converted)
[13] = Intrinsic clearance in human liver microsomes; type: ADME; details: read-out: CLH
Rattus norvegicus [14] = test: In-vivo inhibition of MDM2/p53 interaction in human SJSA1 cells xenografted rat assessed as increase in PUMA mRNA level at 30 mg/kg, po measured within 72 hrs post dose by qRT-PCR method; type: functional, organism-based; details: SJSA-1; how it was run: as §3
Mus musculus [15] = test: Oral bioavailability in OF1 mouse at 3 mg/kg; type: ADME, organism-based; details: in vivo
Rattus norvegicus [16] = test: Toxicity in human SJSA1 cells xenografted rat assessed as change in body weight at 30 mg/kg, po dosed three times per week (reference value: 1.9 to 6.8%); type: organism-based, SJSA-1; details: in vivo
Rattus norvegicus [17] = test: Terminal half life in Sprague-Dawley rat at 1 mg/kg, iv; type: ADME, organism-based; details: in vivo; how it was run: as §2
[18] = AUC (0 to 24 hrs) in human SJSA1 cells xenografted rat assessed as mouse survival at 5 mg/kg, po qd; type: ADME, organism-based, SJSA-1; set-up: time < 24 hr, dose 5 mg/kg, route oral; details: in vivo; how it was run: as §4
Cynomolgus monkey = test: AUC in cynomolgus monkey at 0.3 mg/kg, po; type: ADME, organism-based, Macaca fascicularis; details: in vivo
[19] = Terminal half life in beagle dog at 0.1 mg/kg, iv; type: ADME, organism-based, Canis lupus familiaris; details: in vivo, read-out: beta t1/2 (converted)
Mus musculus [20] = test: AUC in OF1 mouse at 3 mg/kg, po; type: ADME, organism-based; details: in vivo
Rattus norvegicus [21] = species: Rattus norvegicus; test: Toxicity in male rat assessed as changes in adrenal gland parameters; type: organism-based; details: in vivo
[22] = Inhibition of Ras (unknown origin) assessed as inhibition of Ras-Raf interaction by TR-FRET assay; set-up: species or system Homo sapiens
SJSA-1 = test: Antitumor activity against human SJSA1 cells xenografted in rat assessed as reduction tumor growth dosed orally three times per week; type: functional, organism-based
How it was run: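 SJSA-1 tumour-bearing rats were treated either daily or 3qw (Monday, Wednesday and Friday) across a range of doses, and tumour growth was followed over the treatment course. Plasma AUC0-24 was also determined, along with AUC0-48 for the 3qw schedule.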

[23] = Protein binding in cynomolgus monkey plasma by equilibrium dialysis method; type: ADME, cell-free, Macaca fascicularis; details: read-out: PPB
Rattus norvegicus [24] = test: Toxicity in human SJSA1 cells xenografted rat assessed as mouse survival at 30 mg/kg, po qd; type: organism-based, SJSA-1; details: in vivo; how it was run: as §5
HCT-116 = test: Inhibition of cell proliferation of human HCT116 cells deficient with p53 gene
Rattus norvegicus [25] = test: Toxicity in human SJSA1 cells xenografted rat assessed as mouse survival at 70 mg/kg, po dosed 3 times per week; type: organism-based, SJSA-1; details: in vivo; how it was run: as §5
[26] = target: T1, Apoptosis regulator Bcl-2 (Homo sapiens, UniProt P10415); test: Inhibition of Bcl2 (unknown origin) assessed as inhibition of Bcl2-Bak interaction by TR-FRET assay
T1 sequence (P10415 whole entry): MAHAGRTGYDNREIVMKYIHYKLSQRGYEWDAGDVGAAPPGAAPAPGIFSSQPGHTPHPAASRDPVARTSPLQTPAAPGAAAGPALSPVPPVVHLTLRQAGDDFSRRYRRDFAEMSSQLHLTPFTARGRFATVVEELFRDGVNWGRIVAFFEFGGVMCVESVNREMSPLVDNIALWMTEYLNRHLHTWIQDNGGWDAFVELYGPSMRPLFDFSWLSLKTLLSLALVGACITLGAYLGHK

[27] = target: T1, Apoptosis regulator Bcl-2; test: Inhibition of Bcl2 (unknown origin) assessed as inhibition of Bcl2-Bad interaction by TR-FRET assay

COc1cc2c(cc1OC(C)C)[C@H](c1ccc(Cl)cc1)N(c1ccc(N(C)C[C@H]3CC[C@H](N4CCN(C)C(=O)C4)CC3)cc1)C(=O)C2 [CGM-097]
Ki [1]: 0.0474 µM | Activity (Rattus norvegicus [2]): Toxic | fraction unbound [3]: < 0.01 | F (Canis familiaris): 74% | Activity (Rattus norvegicus [4]): Non-toxic | IC50 [5]: 20.5 µM | Activity (Rattus norvegicus [6]): 7% | Activity (Rattus norvegicus [7]): Non-toxic | F (Rattus norvegicus [8]): 81% | inhibition (Rattus norvegicus [9]): Active | AUC at 24 h [10]: 61 µM·h | Activity (Rattus norvegicus [11]): Non-toxic | half-life [12]: 6.4 h | microsomal CLint [13]: 52.3 µL/min/mg | inhibition (Rattus norvegicus [14]): Active | F (Mus musculus [15]): 71% | Activity (Rattus norvegicus [16]): 4.5% | beta t1/2 (Rattus norvegicus [17]): 12.1 h | AUC at 24 h [18]: 34 µM·h | AUC (Cynomolgus monkey): 3.73 µM·h | half-life [19]: 19.8 h | AUC (Mus musculus [20]): 3.337 µM·h | Activity (Rattus norvegicus [21]): Toxic | IC50 [22]: 4.5 µM | growth inhibition (GI) (SJSA-1): Dose-dependent effect | fraction unbound [23]: < 0.01 | Activity (Rattus norvegicus [24]): Non-toxic | IC50 (HCT-116): 16 µM | Activity (Rattus norvegicus [25]): Non-toxic | IC50 [26]: > 50 µM | IC50 [27]: > 50 µM
